Data on nine compounds can be found in ChEMBL document CHEMBL5230162 (RSC Med Chem, 2023).

Converted amounts (≈) assume the structure as drawn. The source made the active and inactive calls. The calls are words filed in the database; no cut-off is given here.

A short description of data set [1]: Binding affinity to human ASGPR assessed as equilibrium dissociation constant by surface plasmon resonance spectroscopy. (SPR reads the build-up and loss of mass on a sensor chip optically.)
Data set [2] in a line: Stability of the compound in acetate buffer at pH 5 measured for 24 hrs by HPLC-MS analysis. Format: physicochemical. To be noted: pH 5, 24 h. An outline of the steps: (§1)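 Incubated at 37 °C. Aliquots taken at 0, 0.5, 1, 2, 4, 8 and 24 h and quenched in cold methanol, stored at −20 °C, centrifuged, and the supernatant analysed by HPLC-MS.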
Data set [3] is described as follows: Solubility of the compound in water incubated for 15 mins under shaking conditions by UV spectrophotometry. The class given is physicochemical.
Data set [4] deals with T1, 3-hydroxy-3-methylglutaryl-coenzyme A reductase (Homo sapiens) (UniProt P04035).
T1 sequence (whole entry): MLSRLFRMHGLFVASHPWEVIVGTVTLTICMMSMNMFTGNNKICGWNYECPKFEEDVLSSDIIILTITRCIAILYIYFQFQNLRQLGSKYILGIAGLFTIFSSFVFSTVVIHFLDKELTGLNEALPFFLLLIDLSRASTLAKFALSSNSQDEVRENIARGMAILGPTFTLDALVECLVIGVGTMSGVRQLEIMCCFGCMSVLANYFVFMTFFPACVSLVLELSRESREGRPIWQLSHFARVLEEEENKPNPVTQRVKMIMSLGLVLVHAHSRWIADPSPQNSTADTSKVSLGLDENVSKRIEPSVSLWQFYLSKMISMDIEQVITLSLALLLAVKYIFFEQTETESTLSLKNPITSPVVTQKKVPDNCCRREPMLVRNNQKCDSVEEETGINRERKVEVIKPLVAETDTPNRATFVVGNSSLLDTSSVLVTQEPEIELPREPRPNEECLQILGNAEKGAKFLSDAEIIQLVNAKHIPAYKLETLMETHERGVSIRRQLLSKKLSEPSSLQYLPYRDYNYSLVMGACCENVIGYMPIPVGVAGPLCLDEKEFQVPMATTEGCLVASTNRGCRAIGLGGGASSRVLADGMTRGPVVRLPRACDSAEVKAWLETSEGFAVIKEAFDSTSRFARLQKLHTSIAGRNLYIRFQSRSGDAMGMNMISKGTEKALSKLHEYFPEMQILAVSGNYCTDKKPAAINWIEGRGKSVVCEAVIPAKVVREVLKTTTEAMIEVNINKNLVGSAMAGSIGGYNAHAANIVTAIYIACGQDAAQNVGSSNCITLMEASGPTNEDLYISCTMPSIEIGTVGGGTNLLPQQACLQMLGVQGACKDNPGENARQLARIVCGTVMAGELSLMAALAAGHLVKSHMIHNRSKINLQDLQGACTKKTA
The data set is described as follows: Inhibition of HMG-CoA reductase (unknown origin) in neutral aqueous media. An outline of the steps: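 HMG-CoA reductase kit assay. Compounds were 0.1 mM working solutions made from 0.01 M DMSO stocks diluted in water; 2 μL of each added per well. NADPH consumption followed as absorbance at 340 nm every 20 s for up to 10 min. Activity calculated from the NADPH extinction coefficient. Run in triplicate.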

Data set [5] can be described thus: Stability of the compound in acetate buffer at pH 5 measured after 24 hrs by HPLC-MS analysis. The class given is physicochemical. The settings on record: pH 5, 24 h. An outline of the steps:
as §1

Data set [6] addresses T1, 3-hydroxy-3-methylglutaryl-coenzyme A reductase (Homo sapiens). The data set is described as follows: Inhibition of HMG-CoA reductase (unknown origin) in presence of cathepsin B. An outline of the steps:
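Compound (40 μM final) incubated for 24 h at 37 °C with recombinant cathepsin B (30 nM final) in 0.1 M sodium acetate pH 3.6, 100 mM NaCl, 1 mM EDTA, 0.6% DMSO. 5 μL of the mixture then tested in the HMG-CoA reductase kit assay: absorbance at 340 nm every 20 s for up to 10 min, in triplicate. Controls: enzyme-only buffer and compound without protease.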

Data set [7] in a line: Solubility of the compound in water incubated for 15 mins under shaking conditions by UV spectrophotometry relative to atorvastatin. Format: physicochemical. To be noted: buffer, 0.25 h. An outline of the steps: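 Excess compound shaken strongly in 1 ml water for 15 min, then filtered or centrifuged. 50 μL of the saturated solution diluted into 1 mL methanol. Absorbance read at 290 nm and concentration taken from standard curves.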

Data set [8] in a line: Stability of the compound in PBS buffer at pH 7.4 measured after 24 hrs by HPLC-MS analysis. The class given is physicochemical. To be noted: pH 7.4, 24 h. In short, it runs like this:
as §1

As a reminder, the Kd is the constant that tells how readily two partners part at equilibrium. What is called solubility is the concentration that dissolves in the medium under given conditions. A high value points to much dissolved substance.

Turning to `CC(=O)N[C@H]1[C@H](OCCn2cc(COC(=O)C[C@H](O)C[C@H](O)CCn3c(-c4ccc(F)cc4)c(-c4ccccc4)c(C(=O)Nc4ccccc4)c3C(C)C)nn2)O[C@H](CO)[C@H](O)[C@@H]1O`, the Kd in data set [1] is 79 nM. In data set [2], the Stability entry was “Stable”. For the same compound, in data set [3], the solubility at 0.25 h stood at 320 µM (≈ 284 µg/mL).
`CC(=O)N[C@@H]1[C@@H](O)[C@@H](O)[C@@H](CO)O[C@H]1n1cc(COC(=O)C[C@H]2C[C@@H](CCn3c(-c4ccc(F)cc4)c(-c4ccccc4)c(C(=O)Nc4ccccc4)c3C(C)C)OC(C)(C)O2)nn1`: the Kd in data set [1] amounted to 0.15 nM. Moreover, in data set [3], the concentration in solution (solubility at 0.25 h) came to 30 µM (≈ 26.5 µg/mL).
For the compound `CC(=O)N[C@H]1[C@H](OCCn2cc(COC(=O)C[C@H]3C[C@@H](CCn4c(-c5ccc(F)cc5)c(-c5ccccc5)c(C(=O)Nc5ccccc5)c4C(C)C)OC(C)(C)O3)nn2)O[C@H](CO)[C@H](O)[C@@H]1O`, in data set [1], the Kd was 0.33 nM. The “inhibition (active/not active)” value in data set [4] is “Active”. In data set [3], the solubility at 0.25 h was 50 µM (≈ 46.4 µg/mL).
Regarding `CC(=O)N[C@@H]1[C@@H](O)[C@@H](O)[C@@H](CO)O[C@@H]1O`, the Kd in data set [1] amounted to 4500 nM.
As for `CC(=O)N[C@H]1[C@H](OCCn2cc(CNC(=O)C[C@H](O)C[C@H](O)CCn3c(-c4ccc(F)cc4)c(-c4ccccc4)c(C(=O)Nc4ccccc4)c3C(C)C)nn2)O[C@H](CO)[C@H](O)[C@@H]1O`, the Kd in data set [1] was 161 nM. In addition, the Stability result in data set [5] and in data set [8] was “Stable” in each case. Moreover, in data set [6], the inhibition entry is “Active”. The fold change (FC) in data set [7] came to 5. The “inhibition (active/not active)” value in data set [4] is “inactive”. In addition, the solubility at 0.25 h in data set [3] amounted to 540 µM (≈ 478 µg/mL).
For the compound `CC[C@H](C)C(=O)O[C@H]1C[C@H](O)C=C2C=C[C@H](C)[C@H](CC[C@@H](O)C[C@@H](O)CC(=O)O)[C@H]21`, the inhibition entry in data set [6] is “Active”.
`CC(=O)N[C@@H]1[C@@H](O)[C@@H](O)[C@@H](CO)O[C@H]1n1cc(CNC(=O)C[C@H](O)C[C@H](O)CCn2c(-c3ccc(F)cc3)c(-c3ccccc3)c(C(=O)Nc3ccccc3)c2C(C)C)nn1`: the Kd in data set [1] turned out to be 113 nM. The Stability entry in data set [5] and in data set [8] was “Stable” each time. Also, the inhibition result in data set [6] was “Active”. This compound also registered a fold change (FC) in data set [7] of 4. Moreover, the “inhibition (active/not active)” value in data set [4] is “inactive”. In data set [3], this compound had a solubility at 0.25 h of 450 µM (≈ 379 µg/mL).
As to `CC(=O)N[C@@H]1[C@@H](O)[C@@H](O)[C@@H](CO)O[C@H]1n1cc(COC(=O)C[C@H](O)C[C@H](O)CCn2c(-c3ccc(F)cc3)c(-c3ccccc3)c(C(=O)Nc3ccccc3)c2C(C)C)nn1`, the Kd in data set [1] stood at 48 nM. Besides, the “inhibition (active/not active)” value in data set [4] is “Active”. The Stability entry in data set [2] is given as “Stable”. In data set [3], the concentration in solution (solubility at 0.25 h) was 200 µM (≈ 169 µg/mL).
Turning to `CC(=O)N[C@H]1[C@H](OCCNC(=O)C[C@H](O)C[C@H](O)CCn2c(-c3ccc(F)cc3)c(-c3ccccc3)c(C(=O)Nc3ccccc3)c2C(C)C)O[C@H](CO)[C@H](O)[C@@H]1O`, the Kd in data set [1] is 69 nM. For the same compound, in data set [7], the “fold change (FC)” value came to 4. This compound had a solubility at 0.25 h in data set [3] of 430 µM (≈ 346 µg/mL).
